System: Cell line
Test: Parasitaemia for Plasmodium falciparum in human erythrocytes after 3 hrs incubation with 100 uM compound
Format: functional
Procedure, shortened: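 Uninfected RBCs preincubated 3 h at 37 °C with 100 µM compound, washed in RPMI medium, then placed 6 h with RBCs carrying 44–48 h schizonts of synchronized K1 culture (plasmagel and sorbitol synchronization); reinvasion read as resulting parasitemia (%).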

Compound: CCN(CC)CCCC(C)Nc1ccnc2cc(Cl)ccc12.O=P(O)(O)O.O=P(O)(O)O (stereo unspecified) [CHLOROQUINE PHOSPHATE]
- Parasitemia: 5.67%
